In ChEMBL document CHEMBL4325828, “The Design, Synthesis, and Characterizations of Spore Germination Inhibitors Effective against an Epidemic Strain of Clostridium difficile” (J Med Chem, 2018):

System: Clostridioides difficile
Assay: Antibacterial activity against Clostridium difficile R20291 assessed as inhibition of spore germination by measuring heat activated spore germination levels at 125 uM in presence of 6 mM taurocholate and 12 mM glycine measured every minute for 2 hrs by standard optical density assay relative to control
Type: functional
Set-up: scale not given: the % may be the effect or the level left
Procedure, shortened: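 R20291 spores were screened at a single 125 µM concentration, with germination followed as the fall in absorbance at 580 nm. Compounds not soluble at 125 µM by visual inspection were discarded. Inhibition is relative to untreated spore samples.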

Question: With `COc1cccc(NC(=O)CC[C@@H](C)[C@H]2CC[C@H]3[C@@H]4[C@H](O)C[C@@H]5C[C@H](O)CC[C@]5(C)[C@H]4C[C@H](O)[C@]23C)c1` as the compound, how does the Activity read?
Answer: 55%

Question: Which Activity does the source give for `COc1ccc(CCNC(=O)CC[C@@H](C)[C@H]2CC[C@H]3[C@@H]4[C@H](O)C[C@@H]5C[C@H](O)CC[C@]5(C)[C@H]4C[C@H](O)[C@]23C)c(OC)c1` here?
Answer: 101%

Question: For `C[C@H](CCC(=O)NC1CCCCC1)[C@H]1CC[C@H]2[C@@H]3[C@H](O)C[C@@H]4C[C@H](O)CC[C@]4(C)[C@H]3C[C@H](O)[C@]12C`, which Activity is on record?
Answer: 47%

Question: `C[C@H](CCC(=O)NC(CCC(=O)O)C(=O)O)[C@H]1CC[C@H]2[C@@H]3[C@H](O)C[C@@H]4C[C@H](O)CC[C@]4(C)[C@H]3C[C@H](O)[C@]12C` (stereo partly specified) was tested. Which Activity did it give?
Answer: 114%

Question: Which Activity does the source give for `C[C@H](CCC(=O)Nc1ccc(N)cc1)[C@H]1CC[C@H]2[C@@H]3[C@H](O)C[C@@H]4C[C@H](O)CC[C@]4(C)[C@H]3C[C@H](O)[C@]12C.Cl` here?
Answer: 82%

Question: `C[C@H](CCC(=O)Nc1cccc(S(=O)(=O)O)c1)[C@H]1CC[C@H]2[C@@H]3[C@H](O)C[C@@H]4C[C@H](O)CC[C@]4(C)[C@H]3C[C@H](O)[C@]12C` was tested. Which Activity did it give?
Answer: 102%

Question: `C[C@H](CCC(=O)NC1CCCC1)[C@H]1CC[C@H]2[C@@H]3[C@H](O)C[C@@H]4C[C@H](O)CC[C@]4(C)[C@H]3C[C@H](O)[C@]12C` was tested. Which Activity did it give?
Answer: 6%

Question: `C[C@H](CCC(=O)Nc1ccc(O)cc1)[C@H]1CC[C@H]2[C@@H]3[C@H](O)C[C@@H]4C[C@H](O)CC[C@]4(C)[C@H]3C[C@H](O)[C@]12C` was tested. Which Activity did it give?
Answer: 20%

Question: How did the Activity turn out when `COc1ccc(NC(=O)CC[C@@H](C)[C@H]2CC[C@H]3[C@@H]4[C@H](O)C[C@@H]5C[C@H](O)CC[C@]5(C)[C@H]4C[C@H](O)[C@]23C)cc1` was run?
Answer: 79%

Question: With `C[C@H](CCC(=O)NCCC#N)[C@H]1CC[C@H]2[C@@H]3[C@H](O)C[C@@H]4C[C@H](O)CC[C@]4(C)[C@H]3C[C@H](O)[C@]12C` as the compound, how does the Activity read?
Answer: 112%

Question: `C[C@H](CCC(=O)NCCCO)[C@H]1CC[C@H]2[C@@H]3[C@H](O)C[C@@H]4C[C@H](O)CC[C@]4(C)[C@H]3C[C@H](O)[C@]12C` was tested. Which Activity did it give?
Answer: 92%

Question: `C[C@H](CCC(=O)Nc1cccc(NC(=O)OC(C)(C)C)c1)[C@H]1CC[C@H]2[C@@H]3[C@H](O)C[C@@H]4C[C@H](O)CC[C@]4(C)[C@H]3C[C@H](O)[C@]12C` was tested. Which Activity did it give?
Answer: 89%

Question: Which Activity does the source give for `C[C@H](CCC(=O)NCc1ccc(S(N)(=O)=O)cc1)[C@H]1CC[C@H]2[C@@H]3[C@H](O)C[C@@H]4C[C@H](O)CC[C@]4(C)[C@H]3C[C@H](O)[C@]12C` here?
Answer: 109%

Question: Which Activity does the source give for `C[C@H](CCC(=O)NCCCCNC(=O)OC(C)(C)C)[C@H]1CC[C@H]2[C@@H]3[C@H](O)C[C@@H]4C[C@H](O)CC[C@]4(C)[C@H]3C[C@H](O)[C@]12C` here?
Answer: 117%

Question: `C[C@H](CCC(=O)NCc1ccccc1)[C@H]1CC[C@H]2[C@@H]3[C@H](O)C[C@@H]4C[C@H](O)CC[C@]4(C)[C@H]3C[C@H](O)[C@]12C` was tested. Which Activity did it give?
Answer: 70%

Question: `C[C@H](CCC(=O)NCc1ccc(N)cc1)[C@H]1CC[C@H]2[C@@H]3[C@H](O)C[C@@H]4C[C@H](O)CC[C@]4(C)[C@H]3C[C@H](O)[C@]12C` was tested. Which Activity did it give?
Answer: 104%

Question: With `COC(=O)C(NC(=O)CC[C@@H](C)[C@H]1CC[C@H]2[C@@H]3[C@H](O)C[C@@H]4C[C@H](O)CC[C@]4(C)[C@H]3C[C@H](O)[C@]12C)C(C)C` (stereo partly specified) as the compound, how does the Activity read?
Answer: 100%

Question: For `C[C@H](CCC(=O)NCCc1cccs1)[C@H]1CC[C@H]2[C@@H]3[C@H](O)C[C@@H]4C[C@H](O)CC[C@]4(C)[C@H]3C[C@H](O)[C@]12C`, which Activity is on record?
Answer: 93%

Question: How did the Activity turn out when `C[C@H](CCC(=O)NCCCN)[C@H]1CC[C@H]2[C@@H]3[C@H](O)C[C@@H]4C[C@H](O)CC[C@]4(C)[C@H]3C[C@H](O)[C@]12C.Cl` was run?
Answer: 124%

Question: For `C[C@H](CCC(=O)NCc1cccnc1)[C@H]1CC[C@H]2[C@@H]3[C@H](O)C[C@@H]4C[C@H](O)CC[C@]4(C)[C@H]3C[C@H](O)[C@]12C`, which Activity is on record?
Answer: 94%

Question: How did the Activity turn out when `C[C@H](CCC(=O)NCCc1ccccc1)[C@H]1CC[C@H]2[C@@H]3[C@H](O)C[C@@H]4C[C@H](O)CC[C@]4(C)[C@H]3C[C@H](O)[C@]12C` was run?
Answer: 104%

Question: `C[C@H](CCC(=O)NC(Cc1ccccc1)C(=O)O)[C@H]1CC[C@H]2[C@@H]3[C@H](O)C[C@@H]4C[C@H](O)CC[C@]4(C)[C@H]3C[C@H](O)[C@]12C` (stereo partly specified) was tested. Which Activity did it give?
Answer: 108%

Question: With `C[C@H](CCC(=O)NCc1ccc([N+](=O)[O-])cc1)[C@H]1CC[C@H]2[C@@H]3[C@H](O)C[C@@H]4C[C@H](O)CC[C@]4(C)[C@H]3C[C@H](O)[C@]12C` as the compound, how does the Activity read?
Answer: 88%

Question: How did the Activity turn out when `C[C@H](CCC(=O)NCc1ccc(Cl)c(Cl)c1)[C@H]1CC[C@H]2[C@@H]3[C@H](O)C[C@@H]4C[C@H](O)CC[C@]4(C)[C@H]3C[C@H](O)[C@]12C` was run?
Answer: 111%

Question: For `C[C@H](CCC(=O)NCc1ccccc1N)[C@H]1CC[C@H]2[C@@H]3[C@H](O)C[C@@H]4C[C@H](O)CC[C@]4(C)[C@H]3C[C@H](O)[C@]12C`, which Activity is on record?
Answer: 95%

Question: For `COc1ccc(NC(=O)CC[C@@H](C)[C@H]2CC[C@H]3[C@@H]4[C@H](O)C[C@@H]5C[C@H](O)CC[C@]5(C)[C@H]4C[C@H](O)[C@]23C)c(OC)c1`, which Activity is on record?
Answer: 93%

Question: With `C[C@H](CCC(=O)NCC(c1ccccc1)c1ccccc1)[C@H]1CC[C@H]2[C@@H]3[C@H](O)C[C@@H]4C[C@H](O)CC[C@]4(C)[C@H]3C[C@H](O)[C@]12C` as the compound, how does the Activity read?
Answer: 101%

Question: Which Activity does the source give for `CCOC(=O)c1ccc(NC(=O)CC[C@@H](C)[C@H]2CC[C@H]3[C@@H]4[C@H](O)C[C@@H]5C[C@H](O)CC[C@]5(C)[C@H]4C[C@H](O)[C@]23C)cc1` here?
Answer: 105%

Question: For `C[C@H](CCC(=O)NCCCN1C(=O)c2ccccc2C1=O)[C@H]1CC[C@H]2[C@@H]3[C@H](O)C[C@@H]4C[C@H](O)CC[C@]4(C)[C@H]3C[C@H](O)[C@]12C`, which Activity is on record?
Answer: 82%

Question: `CCOC(=O)CCCNC(=O)CC[C@@H](C)[C@H]1CC[C@H]2[C@@H]3[C@H](O)C[C@@H]4C[C@H](O)CC[C@]4(C)[C@H]3C[C@H](O)[C@]12C` was tested. Which Activity did it give?
Answer: 95%

Question: `C[C@H](CCC(=O)NCCCCN)[C@H]1CC[C@H]2[C@@H]3[C@H](O)C[C@@H]4C[C@H](O)CC[C@]4(C)[C@H]3C[C@H](O)[C@]12C.Cl` was tested. Which Activity did it give?
Answer: 104%

Question: How did the Activity turn out when `C[C@H](CCC(=O)NCc1ccccn1)[C@H]1CC[C@H]2[C@@H]3[C@H](O)C[C@@H]4C[C@H](O)CC[C@]4(C)[C@H]3C[C@H](O)[C@]12C` was run?
Answer: 93%

Question: With `CCOC(=O)c1cccc(NC(=O)CC[C@@H](C)[C@H]2CC[C@H]3[C@@H]4[C@H](O)C[C@@H]5C[C@H](O)CC[C@]5(C)[C@H]4C[C@H](O)[C@]23C)c1` as the compound, how does the Activity read?
Answer: 109%

Question: Which Activity does the source give for `COc1ccc(CNC(=O)CC[C@@H](C)[C@H]2CC[C@H]3[C@@H]4[C@H](O)C[C@@H]5C[C@H](O)CC[C@]5(C)[C@H]4C[C@H](O)[C@]23C)c(OC)c1` here?
Answer: 85%

Question: How did the Activity turn out when `C[C@H](CCC(=O)NCCN1CCCC1)[C@H]1CC[C@H]2[C@@H]3[C@H](O)C[C@@H]4C[C@H](O)CC[C@]4(C)[C@H]3C[C@H](O)[C@]12C` was run?
Answer: 101%

Question: With `COc1cc(CNC(=O)CC[C@@H](C)[C@H]2CC[C@H]3[C@@H]4[C@H](O)C[C@@H]5C[C@H](O)CC[C@]5(C)[C@H]4C[C@H](O)[C@]23C)cc(OC)c1` as the compound, how does the Activity read?
Answer: 99%

Question: `COC(=O)C(Cc1ccccc1)NC(=O)CC[C@@H](C)[C@H]1CC[C@H]2[C@@H]3[C@H](O)C[C@@H]4C[C@H](O)CC[C@]4(C)[C@H]3C[C@H](O)[C@]12C` (stereo partly specified) was tested. Which Activity did it give?
Answer: 84%

Question: `C[C@H](CCC(=O)NCCN1C(=O)c2ccccc2C1=O)[C@H]1CC[C@H]2[C@@H]3[C@H](O)C[C@@H]4C[C@H](O)CC[C@]4(C)[C@H]3C[C@H](O)[C@]12C` was tested. Which Activity did it give?
Answer: 78%

Question: Which Activity does the source give for `Cc1csc(NC(=O)CC[C@@H](C)[C@H]2CC[C@H]3[C@@H]4[C@H](O)C[C@@H]5C[C@H](O)CC[C@]5(C)[C@H]4C[C@H](O)[C@]23C)n1` here?
Answer: 84%

Question: For `C[C@H](CCC(=O)NCCCN1C(=O)C(=O)c2ccccc21)[C@H]1CC[C@H]2[C@@H]3[C@H](O)C[C@@H]4C[C@H](O)CC[C@]4(C)[C@H]3C[C@H](O)[C@]12C`, which Activity is on record?
Answer: 95%

Question: For `C[C@H](CCC(=O)Nc1ccc(NC(=O)OC(C)(C)C)cc1)[C@H]1CC[C@H]2[C@@H]3[C@H](O)C[C@@H]4C[C@H](O)CC[C@]4(C)[C@H]3C[C@H](O)[C@]12C`, which Activity is on record?
Answer: 100%

Question: `C[C@H](CCC(=O)Nc1cccc(C(N)=O)c1)[C@H]1CC[C@H]2[C@@H]3[C@H](O)C[C@@H]4C[C@H](O)CC[C@]4(C)[C@H]3C[C@H](O)[C@]12C` was tested. Which Activity did it give?
Answer: 85%

System: Clostridioides difficile
Assay: Antibacterial activity against Clostridium difficile R20291 assessed as inhibition of spore germination in presence of 6 mM taurocholate and 12 mM glycine measured every minute for 2 hrs by standard optical density assay
Type: functional, organism-based
Procedure, shortened: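 IC50 was determined on R20291 spores across a range of compound concentrations in sodium phosphate medium with 6 mM taurocholate and 12 mM glycine. Germination was read as the decrease in absorbance at 580 nm.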

Question: For `COc1cccc(NC(=O)CC[C@@H](C)[C@H]2CC[C@H]3[C@@H]4[C@H](O)C[C@@H]5C[C@H](O)CC[C@]5(C)[C@H]4C[C@H](O)[C@]23C)c1`, which IC50 is on record?
Answer: 78 µM

Question: How did the IC50 turn out when `C[C@H](CCC(=O)NC1CCCCC1)[C@H]1CC[C@H]2[C@@H]3[C@H](O)C[C@@H]4C[C@H](O)CC[C@]4(C)[C@H]3C[C@H](O)[C@]12C` was run?
Answer: 95.4 µM

Question: For `C[C@H](CCC(=O)NC1CCCC1)[C@H]1CC[C@H]2[C@@H]3[C@H](O)C[C@@H]4C[C@H](O)CC[C@]4(C)[C@H]3C[C@H](O)[C@]12C`, which IC50 is on record?
Answer: 34.1 µM

Question: With `C[C@H](CCC(=O)Nc1ccc(O)cc1)[C@H]1CC[C@H]2[C@@H]3[C@H](O)C[C@@H]4C[C@H](O)CC[C@]4(C)[C@H]3C[C@H](O)[C@]12C` as the compound, how does the IC50 read?
Answer: 36 µM
